Experiments:
Format in all cases: functional
Mus musculus [1] = assay: Antinociceptive effect in Swiss Albino mouse assessed as licking latency at 10 mg/kg, sc after 30 mins by hotplate test; conditions: route subcutaneous
Outline: (§1)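 Male Swiss albino mice (23-30 g) got 1, 5 or 10 mg/kg s.c. or saline. Fore- or hind-paw licking latency on a 52.5 ± 0.1 °C plate was taken before dosing and at 15, 30, 45 and 60 min. Pretest range was 12-18 s (others rejected) with a 45 s cutoff. Each value is the mean of at least 10 mice; mean ± SEM.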

Mus musculus [2] = assay: Antinociceptive effect in Swiss Albino mouse assessed as licking latency at 1 mg/kg, sc after 45 mins by hotplate test; conditions: route subcutaneous; outline: as §1
Mus musculus [3] = assay: Antinociceptive effect in Swiss Albino mouse assessed as licking latency at 5 mg/kg, sc after 45 mins by hotplate test; conditions: route subcutaneous; outline: as §1
Mus musculus [4] = assay: Antinociceptive effect in Swiss Albino mouse assessed as licking latency at 10 mg/kg, sc after 45 mins by hotplate test; conditions: route subcutaneous; outline: as §1
Mus musculus [5] = assay: Antinociceptive effect in Swiss Albino mouse assessed as licking latency at 1 mg/kg, sc after 60 mins by hotplate test; conditions: route subcutaneous; outline: as §1
Mus musculus [6] = assay: Antinociceptive effect in Swiss Albino mouse assessed as licking latency at 10 mg/kg, sc after 15 mins by hotplate test; conditions: route subcutaneous
Mus musculus [7] = assay: Antinociceptive activity in sc dosed Swiss Albino mouse by hotplate test
Outline: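 Male Swiss albino mice (23-30 g), s.c. dosing. Paw-licking latency on a 52.5 ± 0.1 °C hot plate, read before and up to 60 min after dosing. Mice outside 12-18 s at pretest were excluded; cutoff was 45 s. […] was fitted from the dose-response data with a constrained four-parameter logistic model.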

Mus musculus [8] = assay: Antinociceptive effect in atropine treated Swiss Albino mouse assessed as licking latency at 10 mg/kg, sc by hotplate test; conditions: route subcutaneous
Outline: (§2)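 Antagonist pretreatment before s.c. test compound in male Swiss albino mice: atropine 5 mg/kg i.p., or hemicholinium-3 1 µg per mouse i.c.v. The i.c.v. dose was 5 µL in isotonic saline under ether anaesthesia. Paw-licking latency on a 52.5 °C hot plate was read at each compound's time of maximum effect, compared with saline-saline mice. Cutoff was 45 s.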

Mus musculus [9] = assay: Antinociceptive effect in hemicolinium-3 treated Swiss Albino mouse assessed as licking latency at 10 mg/kg, sc by hotplate test; conditions: route subcutaneous; outline: as §2
Mus musculus [10] = assay: (§3) Antinociceptive effect in Swiss Albino mouse assessed as licking latency at 5 mg/kg, sc after 15 mins by hotplate test; conditions: route subcutaneous; outline: as §1
Mus musculus [11] = assay: Antinociceptive effect in Swiss Albino mouse assessed as licking latency at 1 mg/kg, sc after 15 mins by hotplate test; conditions: route subcutaneous; outline: as §1
Mus musculus [12] = assay: Antinociceptive effect in Swiss Albino mouse assessed as licking latency at 1 mg/kg, sc after 30 mins by hotplate test; conditions: route subcutaneous; outline: as §1
Mus musculus [13] = assay: Antinociceptive effect in Swiss Albino mouse assessed as licking latency at 5 mg/kg, sc after 30 mins by hotplate test; conditions: route subcutaneous; outline: as §1
Mus musculus [14] = assay: Antinociceptive effect in Swiss Albino mouse assessed as licking latency at 5 mg/kg, sc after 60 mins by hotplate test; conditions: route subcutaneous; outline: as §1
Mus musculus [15] = assay: Antinociceptive effect in Swiss Albino mouse assessed as licking latency at 10 mg/kg, sc after 60 mins by hotplate test; conditions: route subcutaneous; outline: as §1
Mus musculus [16] = assay: Effect on motor coordination in Swiss Albino mouse assessed as number of falls from rotarod at 10 mg/kg after 15 mins relative to CMC
Outline: (§4)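 Motor coordination of male Swiss albino mice on the rota-rod, counted as number of falls, before dosing and 15, 30 and 45 min after. Each value is the mean of 6-8 mice, compared with vehicle-treated controls.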

Mus musculus [17] = assay: Effect on motor coordination in Swiss Albino mouse assessed as number of falls from rotarod at 10 mg/kg after 30 mins relative to CMC; outline: as §4
Mus musculus [18] = assay: Effect on motor coordination in Swiss Albino mouse assessed as number of falls from rotarod at 10 mg/kg after 45 mins relative to CMC; outline: as §4
Mus musculus [19] = assay: as §3; conditions: route subcutaneous; remark: listed apart in the source
Mus musculus [20] = assay: Antinociceptive effect in Swiss Albino mouse assessed as licking latency at 50 mg/kg, sc after 15 mins by hotplate test; conditions: route subcutaneous
Outline: (§5)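 Hot-plate test at 52.5 ± 0.1 °C in male Swiss albino mice (23-30 g) after s.c. dosing. The endpoint was fore- or hind-paw licking, timed before and at intervals up to 60 min. Mice scoring below 12 or above 18 s at pretest were rejected, with a 45 s cutoff. Mean ± SEM.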

Mus musculus [21] = assay: Antinociceptive effect in Swiss Albino mouse assessed as licking latency at 15 mg/kg, sc after 15 mins by hotplate test; conditions: route subcutaneous; outline: as §5
Mus musculus [22] = assay: Antinociceptive effect in Swiss Albino mouse assessed as licking latency at 30 mg/kg, sc after 15 mins by hotplate test; conditions: route subcutaneous; outline: as §5
Mus musculus [23] = assay: Antinociceptive effect in atropine treated Swiss Albino mouse assessed as licking latency at 30 mg/kg, sc by hotplate test; conditions: route subcutaneous; outline: as §2
Mus musculus [24] = assay: Effect on motor coordination in Swiss Albino mouse assessed as number of falls from rotarod at 30 mg/kg after 15 mins relative to CMC; outline: as §4
Mus musculus [25] = assay: Effect on motor coordination in Swiss Albino mouse assessed as number of falls from rotarod at 30 mg/kg after 30 mins relative to CMC; outline: as §4
Mus musculus [26] = assay: Effect on motor coordination in Swiss Albino mouse assessed as number of falls from rotarod at 30 mg/kg after 45 mins relative to CMC; outline: as §4
Mus musculus [27] = assay: Antinociceptive effect in atropine treated Swiss Albino mouse assessed as licking latency at 50 mg/kg, sc by hotplate test; conditions: route subcutaneous; outline: as §2
Mus musculus [28] = assay: Antinociceptive effect in Swiss Albino mouse assessed as licking latency at 40 mg/kg, sc after 15 mins by hotplate test; conditions: route subcutaneous; outline: as §5
Mus musculus [29] = assay: Antinociceptive effect in hemicolinium-3 treated Swiss Albino mouse assessed as licking latency at 50 mg/kg, sc by hotplate test; conditions: route subcutaneous; outline: as §2
Mus musculus [30] = assay: Effect on motor coordination in Swiss Albino mouse assessed as number of falls from rotarod at 50 mg/kg after 15 mins relative to CMC; outline: as §4
Mus musculus [31] = assay: Effect on motor coordination in Swiss Albino mouse assessed as number of falls from rotarod at 50 mg/kg after 30 mins relative to CMC; outline: as §4
Mus musculus [32] = assay: Effect on motor coordination in Swiss Albino mouse assessed as number of falls from rotarod at 50 mg/kg after 45 mins relative to CMC; outline: as §4
Mus musculus [33] = assay: Antinociceptive effect in Swiss Albino mouse assessed as licking latency at 20 mg/kg, sc after 15 mins by hotplate test; conditions: route subcutaneous; outline: as §5

## Cc1cccc(C)c1NC(=O)[C@H](N)C(C)C
Mus musculus [1]
  Activity: 23.6 s
Mus musculus [2]
  Activity: 15.3 s
Mus musculus [3]
  Activity: 17.1 s
Mus musculus [4]
  Activity: 18.5 s
Mus musculus [5]
  Activity: 14.5 s
Mus musculus [6]
  Activity: 30.3 s
Mus musculus [7]
  ED50: 5.7 mg/kg
Mus musculus [8]
  Activity: 16.9 s
Mus musculus [9]
  Activity: 17.5 s
Mus musculus [10]
  Activity: 23.7 s
Mus musculus [11]
  Activity: 16.5 s
Mus musculus [12]
  Activity: 17.2 s
Mus musculus [13]
  Activity: 20.6 s
Mus musculus [14]
  Activity: 14.9 s
Mus musculus [15]
  Activity: 15.1 s
Mus musculus [16]
  Activity: 2.3
Mus musculus [17]
  Activity: 1.2
Mus musculus [18]
  Activity: 0.9

## C[C@H](N)C(=O)Nc1ccc(Cl)cc1
Mus musculus [19]
  Activity: 15.8 s

## Cc1cc(Cl)cc(C)c1NC(=O)[C@H](N)C(C)C
Mus musculus [20]
  Activity: 17 s

## Cc1ccccc1NC(=O)[C@H](C)N
Mus musculus [21]
  Activity: 16.2 s

## Cc1cc(Cl)cc(C)c1NC(=O)[C@H](C)N
Mus musculus [22]
  Activity: 25.1 s
Mus musculus [7]
  ED50: 25.5 mg/kg
Mus musculus [23]
  Activity: 26.6 s
Mus musculus [24]
  Activity: 1.4
Mus musculus [25]
  Activity: 1.2
Mus musculus [26]
  Activity: 1

## Cc1ccccc1NC(=O)[C@@H](C)N
Mus musculus [6]
  Activity: 17.1 s

## Cc1cc(Cl)ccc1NC(=O)[C@H](C)N
Mus musculus [20]
  Activity: 21.1 s
Mus musculus [7]
  ED50: 41.3 mg/kg
Mus musculus [27]
  Activity: 20.5 s

## Cc1cccc(C)c1NC(=S)[C@H](C)N
Mus musculus [20]
  Activity: 18.6 s

## Cc1cccc(C)c1NC(=O)[C@H](C)N [S-TOCAINIDE]
Mus musculus [20]
  Activity: 14.3 s

## Cc1cccc(C)c1NC(=O)[C@H](N)CC(C)C
Mus musculus [6]
  Activity: 20.7 s
Mus musculus [7]
  ED50: 6.6 mg/kg
Mus musculus [8]
  Activity: 23.9 s
Mus musculus [16]
  Activity: 2.2
Mus musculus [17]
  Activity: 1.5
Mus musculus [18]
  Activity: 0.8

## Cc1cccc(C)c1NC(=S)[C@@H](C)N
Mus musculus [20]
  Activity: 18.8 s

## Cc1cccc(C)c1N(C)C(=O)[C@@H](N)C(C)C
Mus musculus [6]
  Activity: 13.6 s

## Cc1cc(Cl)ccc1NC(=O)[C@H](N)C(C)C
Mus musculus [22]
  Activity: 27.9 s
Mus musculus [7]
  ED50: 19.6 mg/kg
Mus musculus [23]
  Activity: 26.4 s
Mus musculus [24]
  Activity: 1.5
Mus musculus [25]
  Activity: 1.3
Mus musculus [26]
  Activity: 0.8

## Cc1cc(Cl)cc(C)c1NC(=O)[C@@H](N)C(C)C
Mus musculus [20]
  Activity: 17.2 s

## Cc1cccc(C)c1NC(=O)[C@@H](N)CC(C)C
Mus musculus [6]
  Activity: 21.3 s
Mus musculus [7]
  ED50: 6.8 mg/kg
Mus musculus [8]
  Activity: 20.7 s

## C[C@@H](N)C(=O)Nc1ccc(Cl)cc1
Mus musculus [19]
  Activity: 17.3 s

## Cc1cc(Cl)cc(C)c1NC(=O)[C@@H](C)N
Mus musculus [22]
  Activity: 23.2 s
Mus musculus [7]
  ED50: 17.8 mg/kg
Mus musculus [23]
  Activity: 23.7 s

## Cc1cc(Cl)ccc1NC(=O)[C@@H](N)C(C)C
Mus musculus [28]
  Activity: 19.9 s
Mus musculus [7]
  ED50: 25.9 mg/kg

## Cc1cccc(C)c1NC(=O)[C@@H](N)C(C)C
Mus musculus [6]
  Activity: 15.8 s

## Cc1cccc(C)c1NC(=O)[C@@H](C)N [(R)-TOCAINIDE]
Mus musculus [20]
  Activity: 26.5 s
Mus musculus [7]
  ED50: 33.6 mg/kg
Mus musculus [27]
  Activity: 17.5 s
Mus musculus [29]
  Activity: 18.6 s
Mus musculus [30]
  Activity: 1.7
Mus musculus [31]
  Activity: 1.4
Mus musculus [32]
  Activity: 0.9

## Cc1cccc(C)c1N(C)C(=O)[C@H](N)C(C)C
Mus musculus [33]
  Activity: 13.6 s

## Cc1cc(Cl)ccc1NC(=O)[C@@H](C)N
Mus musculus [20]
  Activity: 25.5 s
Mus musculus [7]
  ED50: 39.2 mg/kg
Mus musculus [27]
  Activity: 25 s
Mus musculus [30]
  Activity: 1.5
Mus musculus [31]
  Activity: 1.1
Mus musculus [32]
  Activity: 0.8
